Published values from different studies.
Lines come from different studies, so protocols differ.
Target: Death-associated protein kinase 3 (DAPK3, Homo sapiens, UniProt O43293)

`CCCS(=O)(=O)Nc1ccc(F)c(C(=O)c2c[nH]c3ncc(-c4ccc(Cl)cc4)cc23)c1F` has an inhibition of less than 10% (enzyme activity, inhibitor; 1 µM).
With `N#CC1(c2ccccn2)CCN(Cc2cc(C(=O)N3CCCC3)c(=O)n3ccccc23)CC1` the remaining binding was 86% (cell-free assay, competition with immobilised ligand; 1 µM).
`CC(C)(C)c1nc2c(s1)c1nc(N)ncc1c1ccc(NS(=O)(=O)c3c(F)cccc3F)c(F)c12` gave a remaining activity of 58% (enzyme activity, inhibitor, radiometric; 1 µM).
`Cc1sc(C(=O)NC2COC2)cc1-n1cc(NC(=O)Nc2c(F)cccc2Cl)cn1` gave a remaining activity of 101% (enzyme activity, inhibitor; 10 µM).
For `O=C(Nc1cccnn1)N1CCC(=Cc2cccc(Oc3ccc(C(F)(F)F)cn3)c2)CC1`, the remaining binding was 79% (cell-free assay, competition with immobilised ligand; 1 µM).
With `CNC(=O)c1cc(Oc2ccc(NC(=O)Nc3ccc(Cl)c(C(F)(F)F)c3)cc2)ccn1` the remaining signal was 92.9% (cell-free assay; 0.5 µM).
`O=c1nc(-c2ccccn2)sc2ccccc12` has a remaining binding of 91% (binding, competition with immobilised ligand; 1 µM).
`CCN(CC)CCNC(=O)c1c(C)[nH]c(/C=C2\C(=O)Nc3ccc(F)cc32)c1C` has an inhibition of 35% (enzyme activity, inhibitor; 0.3 µM).
`O=C1Nc2ccc(Cl)cc2C1=Cc1cc(Cl)c(O)c(Cl)c1` gave a remaining signal of 82.3% (cell-free assay; 0.5 µM).
For `Nc1ncnc2occ(-c3ccc(NC(=O)Nc4cc(C(F)(F)F)ccc4F)cc3)c12`, the remaining signal was 7.9% (cell-free assay, inhibitor; 20 µM).
With `O=S(=O)(NC1CCC(c2cc(F)ccc2F)(S(=O)(=O)c2ccc(Cl)cc2)CC1)C(F)(F)F` (centres unmarked) the remaining binding was 97% (cell-free assay, competition with immobilised ligand; 1 µM).
With `O=C1NC(=O)c2cc(Nc3ccc(F)cc3)c(Nc3ccc(F)cc3)cc21` the remaining signal was 101% (cell-free assay; 0.5 µM).
The remaining activity of `CCN(CC)c1ccc(C2=NNC(=O)CC2C)cc1[N+](=O)[O-]` (centres unmarked) is reported as 100% (enzyme activity, inhibitor; 10 µM).
For `COc1cc(Cl)c(C(=O)N[C@@H](CN[C@H]2CC[C@@H](N)CC2)Cc2ccc(C#N)cc2)cc1-c1ccc(CN[C@H](C)c2ccc(C)cc2)o1`, the remaining activity was 89% (enzyme activity, inhibitor; 1 µM).
`Cc1ccc(Nc2nccc(N(C)c3ccc4c(C)n(C)nc4c3)n2)cc1S(N)(=O)=O` gave an inhibition of -2% (enzyme activity, inhibitor; 10 µM).
The remaining binding of `C[C@H](c1ccc(F)cc1)N(Cc1cccc(C(=O)O)c1)C(=O)c1cnc2ccccc2c1` is reported as 100% (cell-free assay, competition with immobilised ligand; 1 µM).
`CS(=O)(=O)CCNCc1ccc(-c2ccc3ncnc(Nc4ccc(OCc5cccc(F)c5)c(Cl)c4)c3c2)o1` has a remaining signal of 97.4% (cell-free assay; 0.5 µM).
With `COc1cc(-c2cc(-c3ccc(N4CCNCC4)cc3)cnc2C)cc(OC)c1OC` the inhibition was 2% (enzyme activity, inhibitor; 1 µM).
For `Cc1cnc(NC2CCOCC2)nc1-n1cnc(C(=O)NC(CN)c2cc(F)cc(Cl)c2)c1` (centres unmarked), the remaining activity was 107% (enzyme activity, inhibitor, radiometric; 1 µM).
The remaining activity of `CC(C)(O)[C@H]1CC[C@H](Nc2ccc3ncc(-c4cccc(C(F)(F)F)c4)n3n2)CC1` is reported as 120% (enzyme activity, inhibitor; 1 µM).
For `COc1cc(-c2cn(C3CCc4ccccc4N(CC(F)(F)F)C3=O)nn2)ccc1-n1ccc(C)n1` (centres unmarked), the remaining binding was 100% (cell-free assay, competition with immobilised ligand; 1 µM).
With `Cn1c2c(c3ccc(Cl)c(Cl)c31)C(C#N)C1(CCNCC1)NC2=O` (racemic) the ΔTm was greater than 8 °C (thermal stability, DSF; 10 µM).
`COc1cc2ncnc(Nc3ccc(Oc4ccccc4)c(C)c3C)c2cc1OC` has an inhibition of 1% (enzyme activity, inhibitor; 1 µM).
